Measured values published in publication PMC5900333 (ACS Medicinal Chemistry Letters, 2018).

What was measured:
[1] = Rat pharmacokinetics; conditions: both, Sprague-Dawley, in vivo, iv
[2] = target: rabbit fast skeletal muscle myofibrils (Oryctolagus cuniculus, UniProt P02586+P02641+P02643); assay: Fast skeletal myofibril ATPase assay; assay type: biochemical; conditions: 14 vs 13; 25 vs bromo 14
Summary of the method: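 Rabbit fast skeletal muscle myofibrils; the read-out is the rate of ATP hydrolysis. The assay runs at a calcium level of 25% of that giving a maximal response in control preparations. AC40 is the test compound concentration that raises myofibril ATPase activity by 40%. Experiments were run in duplicate, and the fold potency change is taken from the AC40 values.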

[3] = tested on: B6SJL-SOD1^G93A mouse; conditions: B6SJL-SOD1G93A mice, single dose; cited from earlier work
[4] = Mouse pharmacokinetics; conditions: in vivo, iv, 1 mg/kg
[5] = tested on: extensor digitorum longus (EDL) muscle; assay: In situ EDL muscle force; assay type: in vivo; conditions: rat, systemic infusion, submaximal stimulation rates
[6] = tested on: PT-EAMG (passive transfer experimental autoimmune myasthenia gravis) rat model; conditions: rats treated with anti-nAchRα antibody; cited from earlier work
[7] = In vivo clearance across nonclinical species vs hepatic blood flow
[8] = tested on: patients with ALS; conditions: Phase 3, patients with ALS; ref VITALITY-ALS, NCT02496767; cited from earlier work
[9] = ALS patients taking both 25 and Riluzole; cited from earlier work
[10] = Microsomal turnover, rat; assay type: in vitro ADME
[11] = Microsomal turnover, human; assay type: in vitro ADME
[12] = target: T1, CYP1A2 (Homo sapiens, UniProt P05177); assay: Cytochrome P450 inhibition and time-dependent inhibition; assay type: in vitro ADME; conditions: liver microsomes, probe phenacetin
T1 sequence (P05177 1-516): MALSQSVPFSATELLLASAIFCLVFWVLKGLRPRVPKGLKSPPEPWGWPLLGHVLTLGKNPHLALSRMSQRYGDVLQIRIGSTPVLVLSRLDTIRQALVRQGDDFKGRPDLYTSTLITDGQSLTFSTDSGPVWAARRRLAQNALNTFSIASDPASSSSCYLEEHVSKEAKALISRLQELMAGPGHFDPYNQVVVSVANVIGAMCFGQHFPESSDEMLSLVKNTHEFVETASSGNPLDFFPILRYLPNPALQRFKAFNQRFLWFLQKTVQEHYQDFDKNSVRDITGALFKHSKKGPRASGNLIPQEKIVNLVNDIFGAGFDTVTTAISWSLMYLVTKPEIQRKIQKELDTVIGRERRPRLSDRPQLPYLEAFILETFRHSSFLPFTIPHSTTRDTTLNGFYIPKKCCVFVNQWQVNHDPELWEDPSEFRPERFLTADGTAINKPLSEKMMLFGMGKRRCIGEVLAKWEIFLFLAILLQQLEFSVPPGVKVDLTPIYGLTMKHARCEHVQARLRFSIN

[13] = tested on: tibialis anterior; conditions: healthy humans, nerve stimulation; cited from earlier work

Sequence of rabbit fast skeletal muscle myofibrils (P02586 2-160 limits assumed): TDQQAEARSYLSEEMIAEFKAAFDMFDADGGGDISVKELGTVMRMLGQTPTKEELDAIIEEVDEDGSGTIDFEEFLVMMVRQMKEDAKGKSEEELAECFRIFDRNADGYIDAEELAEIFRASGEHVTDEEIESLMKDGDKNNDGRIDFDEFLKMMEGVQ
Sequence of rabbit fast skeletal muscle myofibrils (P02643 2-182 limits assumed): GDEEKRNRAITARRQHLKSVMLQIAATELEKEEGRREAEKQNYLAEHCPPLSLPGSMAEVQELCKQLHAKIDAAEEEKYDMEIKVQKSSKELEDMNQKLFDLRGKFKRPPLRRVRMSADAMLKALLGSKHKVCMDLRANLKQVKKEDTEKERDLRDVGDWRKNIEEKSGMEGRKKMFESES
Sequence of rabbit fast skeletal muscle myofibrils (P02641 2-279 limits assumed): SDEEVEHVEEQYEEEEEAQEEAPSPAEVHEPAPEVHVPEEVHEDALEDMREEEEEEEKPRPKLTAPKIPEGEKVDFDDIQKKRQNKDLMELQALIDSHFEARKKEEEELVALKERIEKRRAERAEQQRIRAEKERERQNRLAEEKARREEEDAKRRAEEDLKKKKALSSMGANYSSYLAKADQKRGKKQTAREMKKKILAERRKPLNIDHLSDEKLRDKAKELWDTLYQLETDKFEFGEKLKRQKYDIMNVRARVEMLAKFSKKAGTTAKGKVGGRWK

Compound | clearance ([1]; 1 mg/kg) | fold improvement in biochemical potency over comparator [2] | muscle function and performance in ALS mouse model [3] | clearance [4] | in situ EDL muscle force [5] | in situ EDL muscle force ([5]; listed as tirasemtiv) | grip strength [6] | in vivo clearance as share of hepatic blood flow [7] | primary end point: change from baseline in slow vital capacity (SVC) at 24 weeks [8] | clearance [1] | drug-drug interaction: change of Riluzole concentrations [9] | Re (r), ratio of extraction in microsomes [10] | Re (h), ratio of extraction in microsomes [11] | IC50 shift at 30 min [12] | force produced by the tibialis anterior [13]
CCC(CC)n1c(=O)[nH]c2ncc(Br)nc21 [Compound 14] | 1.14 L/h/kg | 3 fold | – | – | – | – | – | – | – | – | – | – | – | – | –
CCC(CC)n1c(=O)[nH]c2ncc(Cl)nc21 [Compound 21] | 0.462 L/h/kg | – | – | – | – | – | – | – | – | – | – | – | – | – | –
C#Cc1cnc2nc(O)n(C(CC)CC)c2n1 [Compound 25, tirasemtiv] | 0.156 L/h/kg | 3 fold | significantly increased submaximal isometric force, forelimb grip strength, grid hang time, and rotarod performance | 0.834 L/h/kg | rapid, dose-dependent increases in muscle force at submaximal stimulation rates | concentration-dependent improvement in muscle force production in situ | increased grip strength | less than 15 % of hepatic blood flow | did not meet its primary end point | 0.156 L/h/kg | approximate doubling of Riluzole concentrations | 0.26 | <0.21 | > 3 | increased force produced by the tibialis anterior in a dose-, concentration-, and frequency-dependent manner
